Laboratory results as given in ChEMBL document CHEMBL1122506, “Cardiac-slowing amidines containing the 3-thioindone group. Potential antianginal agents” (1983).

How the values were obtained:
Canis familiaris [1] = experiment: Change in heart rate at the above D50 dose in conscious dogs; assay type: functional, Canis lupus familiaris
Summary of the method: (§1)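 Triazine tachycardia in conscious dogs: carotid artery and jugular vein catheterized with heparinized saline; 18 h after surgery, triazine vasodilator U20388 12 mg/kg po; about 1 h later, dog in sling with arterial pressure and ECG monitored. Test agent infused iv at 0.8 (mg/kg)/min to 30 mg/kg total. D50 = dose giving 50% of maximal slowing in that animal; ΔHR50 = heart-rate change at D50; CS index = %ΔHR50/D50.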

Canis familiaris [2] = experiment: Myocardial depression in anesthetized, ganglion-blocked dog; Moderate activity.
Canis familiaris [3] = species on record: Canis familiaris; experiment: Cardiac slowing index was measured for potency and efficacy; assay type: functional, Canis lupus familiaris; summary of the method: as §1
Canis familiaris [4] = species on record: Canis familiaris; experiment: Percent decrease from initial heart rate (percent delta HR50/HR0 x 100) in dogs; assay type: functional, Canis lupus familiaris; summary of the method: as §1
Canis familiaris [5] = species on record: Canis familiaris; experiment: Relative activity (fraction of the most active compound 24) was determined; assay type: functional, Canis lupus familiaris
Canis familiaris [6] = experiment: Dose required to achieve 50 % of maximal cardiac slowing in triazine tachycardia test in conscious dog; assay type: functional, Canis lupus familiaris; summary of the method: as §1
Canis familiaris [7] = experiment: Myocardial depression rating in anesthetized, ganglion-blocked dog; Weak activity.
Canis familiaris [8] = experiment: Evaluated for the heart rate at dose 0.5 mg/kg in 4 animals by poldine tachycardia test; assay type: functional, Canis lupus familiaris
Summary of the method: (§2)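 Poldine tachycardia: dogs prepared surgically as in the triazine method; poldine methyl sulfate 0.5 mg/kg iv, then 30 min later test agent in increasing doses (0.5/1.0/2.5 mg/kg) at 30-min intervals; read-out is the maximum percent decrease in heart rate at each dose.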

Canis familiaris [9] = experiment: Evaluated for the heart rate at dose 2.5 mg/kg in 4 animals by aminophylline-induced sinus tachycardia test; assay type: functional, Canis lupus familiaris
Canis familiaris [10] = experiment: Evaluated for the heart rate at dose 2.5 mg/kg in 4 animals by poldine tachycardia test; assay type: functional, Canis lupus familiaris; summary of the method: as §2
Canis familiaris [11] = experiment: Evaluated for the heart rate at dose 5.0 mg/kg in 4 animals by aminophylline-induced sinus tachycardia test; assay type: functional, Canis lupus familiaris
Canis familiaris [12] = experiment: Evaluated for the heart rate at dose 1.0 mg/kg in 4 animals by aminophylline-induced sinus tachycardia test; assay type: functional, Canis lupus familiaris
Canis familiaris [13] = experiment: Evaluated for the heart rate at dose 2.5 mg/kg in 4 animals by glucagon-induced tachycardia test; assay type: functional, Canis lupus familiaris
Canis familiaris [14] = experiment: Evaluated for the heart rate at dose 1.0 mg/kg in 4 animals by poldine tachycardia test; assay type: functional, Canis lupus familiaris; summary of the method: as §2
Canis familiaris [15] = experiment: Evaluated for the heart rate at dose 1.0 mg/kg in 4 animals by glucagon-induced tachycardia test; assay type: functional, Canis lupus familiaris

Structure (SMILES) | Delta HR50 (Canis familiaris [1]) | MD (Canis familiaris [2]) | CS index (Canis familiaris [3]) | Delta HR50 (Canis familiaris [4]) | Relative activity (Canis familiaris [5]) | D50 (Canis familiaris [6]) | MD (Canis familiaris [7]) | Max decrease in heart rate (Canis familiaris [8]) | Max decrease in heart rate (Canis familiaris [9]) | Max decrease in heart rate (Canis familiaris [10]) | Max decrease in heart rate (Canis familiaris [11]) | Max decrease in heart rate (Canis familiaris [12]) | Max decrease in heart rate (Canis familiaris [13]) | Max decrease in heart rate (Canis familiaris [14]) | Max decrease in heart rate (Canis familiaris [15])
Cc1[nH]c2ccc(Cl)cc2c1SCC/N=C1\CCCN1C | -33 beats min-1 | 3 | 7.5 | 17.2% | 0.23 | 2.3 mg/kg | – | – | – | – | – | – | – | – | –
CN1CCC/C1=N/CCc1c[nH]c2ccccc12 | -28 beats min-1 | – | 4.7 | 16% | 0.15 | 3.4 mg/kg | 2 | – | – | – | – | – | – | – | –
CN1CCN=C1NCCc1c[nH]c2ccccc12 | -47 beats min-1 | – | 2.1 | 20.5% | 0.06 | 9.7 mg/kg | 2 | – | – | – | – | – | – | – | –
Cc1[nH]c2ccccc2c1SCC/N=C1\CCCCN1C | -24 beats min-1 | 3 | 7.1 | 14.3% | 0.22 | 2 mg/kg | – | – | – | – | – | – | – | – | –
CN1CCCN=C1NCCSc1c[nH]c2ccccc12 | -38 beats min-1 | – | 3.1 | 20% | 0.1 | 6.4 mg/kg | – | – | – | – | – | – | – | – | –
CC(=NCCSc1c[nH]c2ccccc12)N(C)C | -50 beats min-1 | – | 11.5 | 23% | 0.36 | 2 mg/kg | 2 | – | – | – | – | – | – | – | –
C=CCCn1cc(SCC/N=C2\CCCN2C)c2ccccc21 | -33 beats min-1 | 3 | 14.7 | 16.2% | 0.46 | 1.1 mg/kg | – | – | – | – | – | – | – | – | –
CN1CCC/C1=N\CCCCSc1c[nH]c2ccccc12 | -42 beats min-1 | 3 | 10 | 20% | 0.31 | 2 mg/kg | – | – | – | – | – | – | – | – | –
COCCn1cc(SCC/N=C2\CCCN2C)c2ccccc21 | -33 beats min-1 | 2.5 | 11.7 | 17.6% | 0.37 | 1.5 mg/kg | – | – | – | – | – | – | – | – | –
C#CCn1cc(SCC/N=C2\CCCN2C)c2ccccc21 | -46 beats min-1 | – | 19.6 | 21.6% | 0.61 | 1.1 mg/kg | 2.5 | – | – | – | – | – | – | – | –
c1ccc2c(SCCNC3=NCCC3)c[nH]c2c1 | -51 beats min-1 | – | 6.2 | 23% | 0.19 | 3.7 mg/kg | – | – | – | – | – | – | – | – | –
CCn1cc(SCCCC/N=C2\CCCN2C)c2ccccc21 | -33 beats min-1 | 3.5 | 22.8 | 16% | 0.71 | 0.7 mg/kg | – | – | – | – | – | – | – | – | –
CC(C)n1cc(SCC/N=C2\CCCN2C)c2ccccc21 | -31 beats min-1 | – | 19.1 | 19.1% | 0.6 | 1 mg/kg | 2 | 15% | 33% | 55% | 47% | 16% | 39% | 38% | 23%
C=C(C)Cn1cc(SCC/N=C2\CCCN2C)c2ccccc21 | -42 beats min-1 | – | 4.5 | 20% | 0.14 | 4.4 mg/kg | 2.5 | – | – | – | – | – | – | – | –
CN1CCC/C1=N\CCSc1cn(C2CCCC2)c2ccccc12 | -40 beats min-1 | 3 | 7.8 | 21% | 0.24 | 2.7 mg/kg | – | – | – | – | – | – | – | – | –
Cc1c(SCC/N=C2\CCCN2C)c2ccccc2n1C | -21 beats min-1 | 3.5 | 13.9 | 12.5% | 0.43 | 0.9 mg/kg | – | – | – | – | – | – | – | – | –
C#CCn1c(C)c(SCC/N=C2\CCCN2C)c2ccccc21 | -20 beats min-1 | – | 3.4 | 18.5% | 0.11 | 5.5 mg/kg | – | – | – | – | – | – | – | – | –
CN1CCN=C1NCCSc1c[nH]c2ccccc12 | -38 beats min-1 | – | 6.9 | 19.9% | 0.22 | 2.9 mg/kg | 2 | – | – | – | – | – | – | – | –
C#CCn1cc(CC/N=C2/CCCN2C)c2ccccc21 | -47 beats min-1 | 3 | 14.9 | 22.3% | 0.46 | 1.5 mg/kg | – | – | – | – | – | – | – | – | –

Structure (SMILES) | Delta HR50 (Canis familiaris [1]) | MD (Canis familiaris [2]) | CS index (Canis familiaris [3]) | Delta HR50 (Canis familiaris [4]) | Relative activity (Canis familiaris [5]) | D50 (Canis familiaris [6]) | MD (Canis familiaris [7]) | Max decrease in heart rate (Canis familiaris [8]) | Max decrease in heart rate (Canis familiaris [9]) | Max decrease in heart rate (Canis familiaris [10]) | Max decrease in heart rate (Canis familiaris [11]) | Max decrease in heart rate (Canis familiaris [12]) | Max decrease in heart rate (Canis familiaris [13]) | Max decrease in heart rate (Canis familiaris [14]) | Max decrease in heart rate (Canis familiaris [15])
CCc1ccc2[nH]cc(SCC/N=C3\CCCN3C)c2c1 | -21 beats min-1 | – | 1.8 | 15.5% | 0.06 | 8.6 mg/kg | – | – | – | – | – | – | – | – | –
CC(CSc1c[nH]c2ccccc12)/N=C1\CCCN1C (configuration not stated) | -46 beats min-1 | 3.5 | 8.9 | 24% | 0.28 | 2.7 mg/kg | – | – | – | – | – | – | – | – | –
CN1CCC/C1=N/CCc1cn(Cc2ccccc2)c2ccccc12 | -52 beats min-1 | – | 9.3 | 24.3% | 0.29 | 2.6 mg/kg | – | – | – | – | – | – | – | – | –
CN1CCC/C1=N\CCSc1cn(C2C=CCCC2)c2ccccc12 (configuration not stated) | -52 beats min-1 | 3.5 | 10.9 | 20.8% | 0.34 | 1.9 mg/kg | – | – | – | – | – | – | – | – | –
CN1CCC/C1=N\CCSc1cn(CC2CC2)c2ccccc12 | -60 beats min-1 | – | 18.2 | 25.5% | 0.57 | 1.4 mg/kg | 2.5 | – | – | – | – | – | – | – | –
C=CCn1cc(CC/N=C2/CCCN2C)c2ccccc21 | -26 beats min-1 | – | 12.2 | 14.7% | 0.38 | 1.2 mg/kg | – | – | – | – | – | – | – | – | –
C=CCn1cc(SCC/N=C2\CCCN2C)c2ccccc21 | -52 beats min-1 | – | 22.2 | 22.2% | 0.69 | 1 mg/kg | 2 | – | – | – | – | – | – | – | –
CN1CCC/C1=N/CCCSc1c[nH]c2ccccc12 | -46 beats min-1 | 3 | 5.4 | 20.4% | 0.17 | 3.8 mg/kg | – | – | – | – | – | – | – | – | –
C=CCN1CCC/C1=N\CCSc1c[nH]c2ccccc12 | -22 beats min-1 | – | 17.7 | 12.4% | 0.55 | 0.7 mg/kg | – | – | – | – | – | – | – | – | –
Cc1[nH]c2ccccc2c1SCCNC1=NCCN1C | -37 beats min-1 | – | 7.5 | 19.5% | 0.23 | 2.6 mg/kg | 2.5 | – | – | – | – | – | – | – | –
CN1CCC/C1=N\CCSc1cn(Cc2ccccc2)c2ccccc12 | – | 3 | – | – | – | – | – | – | – | – | – | – | – | – | –
CN1CCCCC/C1=N\CCSc1c[nH]c2ccccc12 | -38 beats min-1 | – | 1.3 | 18.5% | 0.04 | 14.1 mg/kg | – | – | – | – | – | – | – | – | –
CN1CCC/C1=N\CCSc1c[nH]c2ccc(Cl)cc12 | -32 beats min-1 | – | 4.6 | 16.2% | 0.14 | 3.5 mg/kg | 2 | – | – | – | – | – | – | – | –
CN1CCCC/C1=N\CCSc1c[nH]c2ccccc12 | -51 beats min-1 | – | 7.5 | 22.4% | 0.23 | 3 mg/kg | 2.5 | – | – | – | – | – | – | – | –
COc1ccc2[nH]cc(SCC/N=C3\CCCN3C)c2c1 | -39 beats min-1 | – | 7.7 | 17.8% | 0.24 | 2.3 mg/kg | 2 | – | – | – | – | – | – | – | –
CN1CCC/C1=N\CCSc1cn(Cc2ccco2)c2ccccc12 | -42 beats min-1 | 3.5 | 8.6 | 22.4% | 0.27 | 2.6 mg/kg | – | – | – | – | – | – | – | – | –
CCN1CC(CC/N=C2\CCCN2C)c2ccccc21 (configuration not stated) | -45 beats min-1 | – | 5.6 | 18.4% | 0.17 | 3.3 mg/kg | 2 | – | – | – | – | – | – | – | –
c1ccc(N2CCC/C2=N\CCSc2c[nH]c3ccccc23)cc1 | -40 beats min-1 | – | 32 | 19.2% | 1 | 0.6 mg/kg | 2.5 | – | – | – | – | – | – | – | –
